# MPTP block = blocks calcium-induced mitochondrial swelling; 360,000 compounds, 1.4% hits; inhibition, % at 10 µM; AID 602449; isolated mouse mitochondria, Ca2+ swelling absorbance, 30 min;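 active = inhibition of 50% or more, scaled per plate between neutral and stimulator controls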;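 also: 0% = DMSO wells given calcium and 100% = 1 mM EGTA wells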
# DAGLB inhibitor = blocks human DAGLB lipase activity | HEK293T DAGLB membrane lysate, EnzChek fluorogenic substrate | Q8NCG7 | inhibition, % at 5.17 µM | 340,000 compounds, 0.059% hits; in the data active = inhibition above about 34%;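 also: 0% = enzyme with vehicle and 100% = wells lacking enzyme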
# Target sequence (Q8NCG7 whole entry, looked up): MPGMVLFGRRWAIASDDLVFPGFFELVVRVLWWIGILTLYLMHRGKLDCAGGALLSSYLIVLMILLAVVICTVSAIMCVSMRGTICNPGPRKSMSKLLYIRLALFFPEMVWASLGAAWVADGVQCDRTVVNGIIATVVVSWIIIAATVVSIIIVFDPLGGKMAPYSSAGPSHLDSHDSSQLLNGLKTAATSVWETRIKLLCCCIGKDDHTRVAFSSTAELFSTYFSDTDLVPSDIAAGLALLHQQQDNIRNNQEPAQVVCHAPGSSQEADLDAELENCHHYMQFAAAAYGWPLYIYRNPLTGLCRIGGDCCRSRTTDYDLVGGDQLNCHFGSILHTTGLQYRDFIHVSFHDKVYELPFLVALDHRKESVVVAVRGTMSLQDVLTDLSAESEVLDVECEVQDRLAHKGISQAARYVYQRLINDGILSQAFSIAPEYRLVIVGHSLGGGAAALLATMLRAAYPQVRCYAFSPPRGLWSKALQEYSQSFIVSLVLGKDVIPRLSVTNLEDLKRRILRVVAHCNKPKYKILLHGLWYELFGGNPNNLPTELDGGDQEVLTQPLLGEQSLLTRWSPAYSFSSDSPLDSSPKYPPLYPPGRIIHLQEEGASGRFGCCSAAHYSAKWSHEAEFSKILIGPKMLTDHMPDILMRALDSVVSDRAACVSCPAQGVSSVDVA
# TAAR1 ag = agonists of human TAAR1; CHO RD-HGA16 TAAR1, Fluo-8 calcium fluorescence; vehicle wells 0%, saturating PEA agonist 100%; 360,000 compounds, 0.99% hits; AID 624467; Q96RJ0; activation, % at 3 µM;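 active = activation above the mean activation of all test compounds in the run plus 3 SD, cut at about 38% in these data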
#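 Benchmarks: low control DMSO, high control PEA (EC100); System: CHO RD-HGA16 cells carrying human TAAR1 plus Gα16; Detection: Fluo-8 fluorescence, 5 s baseline then 140 s kinetic read; Schedule: 17-24 h plating, Fluo-8 75 min 37 °C, 30 min RT; Read-out basis: % activation from peak over basal fluorescence ratio, DMSO-to-PEA scaled.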
# TAAR1 antagonist = human TAAR1 antagonism. CHO RD-HGA16 TAAR1, Fluo-8 calcium fluorescence, antagonist. inhibition, % at 3 µM. 360,000 compounds, 1.5% hits. AID 624466;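 active = inhibition above a per-plate cutoff, the mean inhibition of test compounds on that plate plus 3 SD, cut at about 49% in these data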;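 also: 0% = DMSO plus EC80 beta-PEA response and 100% = DMSO alone without agonist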
#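 Test system – hTAAR1-expressing CHO RD-HGA16 cells, Gα16-coupled · Also added – β-PEA at EC80 concentration, post-compound challenge · Compound – 3 µM, single point · Incubation – dye loading 75 min at 37 °C, then 30 min room temperature · Measured by – Fluo-8 intracellular calcium dye fluorescence, real-time kinetic reads · Benchmarks – vehicle and agonist controls · Replicates – singlicate, one well per test compound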
# GPR7 antag = blocks human GPR7 receptor signaling. P48145. GPR7-expressing cells, fluorescence antagonist assay. inhibition, % at 4.4 µM. 290,000 compounds, 1.1% hits. AID 1861; in the data active = inhibition above about 16%, passing the limit was not always enough;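 also: cells stimulated with the agonist NPW; 0% = agonist with vehicle and 100% = vehicle without agonist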
# Active calls of the source: *; · = no result shown; ! = not active in a repeat. Most compounds without a hit are left out; they make up all but 4% or so of the library.
SMILES,MPTP block,DAGLB inhibitor,TAAR1 ag,TAAR1 antagonist,GPR7 antag
O=[N+]([O-])c1cccc(NP(=O)(Oc2ccccc2)Oc2ccccc2)c1,3,-5,3,58*,4
COc1cc(OC)c(OC)cc1/C=C1\C(=O)NC(=O)N(Cc2ccccc2)C1=O,6,6,3,-14,-4
O=C1NCN(c2ccccc2)C12CCN(C(c1ccccc1OC(F)(F)F)c1nnnn1-c1ccc3c(c1)OCCO3)CC2 (stereo not drawn),2,·,3,-9,·
COc1cccc(C(c2nnnn2Cc2ccccc2)N2CCC3(CC2)C(=O)NCN3c2ccccc2)c1OC (stereo not drawn),2,·,8,54*,·
Cc1cc(C)cc(N2C(=O)NC(=O)/C(=C\c3cccn3-c3ccccc3)C2=O)c1,5,14,43*,47,-5
C#C[C@]1(O)CCC2C3C(CC[C@@]21C)[C@@]1(C)CC[C@@H](O)CC1=C[C@H]3O (stereo partly drawn),-1,0,0,4,·
Cc1cccc(C)c1-n1nnnc1C(CCc1ccccc1)N1CCC(n2c(=O)[nH]c3ccccc32)CC1 (stereo not drawn),0,·,4,16,·
NC(Cc1ccc(F)cc1)c1csc(Nc2ccccn2)n1 (stereo not drawn),4,·,40*,8,·
COC(=O)C1=C(c2ccc(F)cc2OCc2ccccc2)C[C@@H]2CC[C@H]1N2C(=O)NCc1ccc(Br)cc1,-3,-16,12,51*,·
CCOCCCn1c(N)c(C(=O)Nc2sc3c(c2C(=O)OC)CCCC3)c2nc3ccccc3nc21,4,-11,21,64*,-10
O=c1[nH]c2ccccc2n1C1CCN(C(CCc2ccccc2)c2nnnn2-c2ccc3c(c2)OCCO3)CC1 (stereo not drawn),-2,·,7,55*,·
CCCCn1c(=O)c(C(=O)Nc2ccccc2C)c(O)c2ccccc21,4,2,·,·,-6
NCCc1ccccc1,1,-3,92*,81*,·
CCC(=Nc1ccccc1N)c1c(O)[nH]c(=O)[nH]c1=O,2,-2,0,-3,-3
CN(C)C(=O)Oc1ccc(Br)c2ccccc12,-3,-3,2,-7,-8
COc1ccc(S(=O)(=O)N2Cc3cnnn3-c3ccccc3C2C#N)cc1 (stereo not drawn),-2,0,3,-12,·
C1CC2OC2CC1C1CO1 (stereo not drawn),0,0,4,-15,·
Cc1[nH]c2ccc(OC(F)(F)F)cc2c1CCNCc1ccc(Cl)cc1,2,0,38*,35,36
NC(Cc1ccc(Cl)cc1)c1csc(Nc2ccccn2)n1 (stereo not drawn),2,·,44*,29,·
COc1ccc(C(c2nnnn2-c2ccc3c(c2)OCCO3)N2CCC(n3c(=O)[nH]c4ccccc43)CC2)cc1 (stereo not drawn),-3,·,20,59*,·
CN(CC=CCN(C)P(=S)(N1CC1)N1CC1)P(=S)(N1CC1)N1CC1,0,0,2,-8,·
Clc1ccc(COC(Cn2ccnc2)c2ccc(Cl)cc2Cl)c(Cl)c1 (stereo not drawn),8,-2,19,53*!,13
COc1ccc(-n2nnnc2C(CCSC)N2CCC(n3c(=O)[nH]c4ccccc43)CC2)cc1 (stereo not drawn),-3,·,14,55*,·
COC(=O)C1=C(c2ccc(OCc3ccccc3)cc2)C[C@@H]2CC[C@H]1N2C,0,1,7,2,·
Cc1cccc2nc(-c3ccccc3)c(-c3ccc(CN4CCC(n5c(=O)[nH]c6cc(Cl)ccc65)CC4)cc3)nc12,·,·,0,-18,·
CCN(CC)CCN/N=C(\C)c1c(O)[nH]c(=O)[nH]c1=O,1,·,0,3,-15
CSCCC(c1nnnn1-c1ccc2c(c1)OCCO2)N1CCC2(CC1)C(=O)NCN2c1ccccc1 (stereo not drawn),0,·,17,54*,·
C#C[C@]1(O)CCC2C3C(=O)C=C4C=CCC[C@]4(C)C3CC[C@@]21C (stereo partly drawn),-2,·,14,49*,·
CCC1(Cc2ccccc2)C(=O)NC(=S)N(C)C1=O (stereo not drawn),-1,-4,5,-22,·
COP(=O)(OC)OC=C(Cl)Cl,·,·,1,10,·

# Assay outcomes deposited in PubChem BioAssay by several laboratories.
